Reference: ChEMBL document CHEMBL4304816, “A Novel Biphenyl-based Chemotype of Retinoid X Receptor Ligands Enables Subtype and Heterodimer Preferences” (ACS Med Chem Lett, 2019)

Organism: Homo sapiens
Test: Agonist activity at full-length human RXR/PPARgamma expressed in HEK293T cells at 1 uM after 14 to 16 hrs by dual-glo luciferase reporter gene assay relative to untreated control
Assay type: cell-based
Summary of the method: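 RXR:LXR or RXR:PPARγ heterodimer reporter assay with test compound alone. Activation expressed relative to 0.1% DMSO vehicle. Three independent experiments, each in duplicate; mean reported.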

For `CN(CCOc1ccc(CC2SC(=O)NC2=O)cc1)c1ccccn1` (stereo unspecified), the Activity was 224%.
